Laboratory results taken from ChEMBL document CHEMBL4513216, “Probing the Open Global Health Chemical Diversity Library for Multistage-Active Starting Points for Next-Generation Antimalarials” (ACS Infect Dis, 2020).

assay: Toxicity liver stage against HepG2, at 10uM; format: cell-based; set-up: test concentration 10 uM, cell line HepG2-A16-CD81EGFP; conditions: human, HepG2-A16-CD81EGFP cells; read-out: INHIBITION
How it was run: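 Uninfected HepG2-A16-CD81EGFP cells, 3 × 10^3 per well, 1536-well, plated on prespotted compound at 10 μM final, parasite-free screening media added to match infected plates; puromycin 10 μM positive, DMSO 0.5% negative; run in parallel with 48 h PbLuc assay at 37 °C, 5% CO2; viability by CellTiter-Glo luminescence, normalized to controls.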

In order of falling cytotoxicity at 10 µM:
1. Cc1cc(C)cc(C(=O)NCCCNc2ncccn2)c1  32.4%
2. COc1cc(F)cc(NC(=O)NCc2cccc(N(C)C)n2)c1  25%
3. Clc1cc(CN2CCCN3CCCC3C2)c2ncccc2c1 (stereo not given)  19.5%
4. Cc1cc(S(C)(=O)=O)c(C)c(S(=O)(=O)NCC2CCC2)c1  16.3%
5. Cc1cc(C(=O)NCc2cccnc2N2CCCC(O)C2)c(C)o1 (stereo not given)  16.3%
6. NC(c1ccc(F)cc1)c1cccs1 (stereo not given)  15.6%
7. COc1cc(N2CCOC(c3ccc(F)cc3)C2)ncn1 (stereo not given)  15.3%
8. COCCSCC(=O)NC1(c2cccc(Br)c2)CC1  13.3%
9. Cn1cc(C(=O)NCc2cn3c(n2)CN(C2CCOCC2)CC3)cn1  11.2%
10. CCn1nc(C)cc1C(=O)NCc1cc(N(C)C)nc2ccccc12  10.6%
11. Cc1ccsc1-c1nc(CN(C)Cc2cc[nH]n2)c(C)o1  10.3%
12. CN(C)C(=O)c1cccnc1N1CCOC(c2ccc(Cl)cc2)C1 (stereo not given)  9.39%
13. O=C(Cc1ccc(F)cc1)NCCNS(=O)(=O)C1CCCC1  9.31%
14. CN(C)C(=O)CCS(=O)(=O)Cc1cc(Cl)c2c(c1)OCCO2  9.15%
15. Cc1cc(F)ccc1N1CCC(N2C[C@@H](C)[C@@](C)(O)C2)CC1  8.79%
16. Cc1[nH]ccc1C(=O)N(C)C1CC(=O)N(Cc2ccccc2)C1=O (stereo not given)  8.76%
17. COc1ccc(-c2nc3c([nH]2)CCNC3C(=O)O)c2ccccc12 (stereo not given)  8.63%
18. COCCC(=O)N1CC2(CCN(Cc3ccoc3)C2)C1  8.47%
19. CCN(Cc1nc(-c2ccco2)no1)Cc1cccc2c1OCO2  8.33%
20. O=C(NC1CC1)c1nc(Cn2c(C(F)F)nc3ccccc32)no1  7.59%
21. CC(C)COc1cncc(NCCc2nnc3ccccn23)n1  7.55%
22. CCCN1CCc2[nH]cnc2C12CCN(C(=O)CCn1cccn1)CC2  7.36%
23. O=C(NCc1nc(NC2CCCC2)c2cc(Cl)ccc2n1)c1cscn1  7.12%
24. Oc1cccc(CN2CCN(C3CCc4ccccc4C3)CC2)c1 (stereo not given)  6.42%
25. CCCNC(=O)c1cccc(CNCc2csc(C(C)C)n2)c1  6.14%
26. CCC(CO)N(CC=C(C)C)Cc1ccsc1 (stereo not given)  6.07%
27. O=C1CC[C@H]2[C@H](CCN2c2ncccn2)N1c1ccccc1  5.77%
28. O=C(NCc1ccccn1)[C@@H]1CCO[C@@H]2CCN(Cc3ccoc3)C[C@H]21  5.33%
29. CC(=O)N1CCCC(Cc2cncc(Br)c2)CC1 (stereo not given)  4.99%
30. CC(C)N(Cc1ccc(C#N)cc1)C(=O)NCCNc1ncccn1  3.78%
31. Cc1cc(=O)n2ncnc2n1CC(O)COCc1ccccc1Cl (stereo not given)  3.52%
32. COC[C@]1(O)CCN(C(=O)c2cccc(CN(C)C)c2)CC1(C)C  3.26%
33. Cc1cnn(CC(C)NCc2ccc(OCc3ccncc3)cc2)c1 (stereo not given)  3.15%
34. Cc1ccc(-c2cc(N)c(=O)n(CC(=O)NC3CCCCC3)n2)s1  2.98%
35. CN1CCN(Cc2cn3c(n2)CN(C(=O)c2cccn2C)CC3)CC1  2.89%
36. CC(=O)N1CCN(CCNc2ncc(Br)cc2C)CC1  2.86%
37. Cc1noc([C@H]2C[C@@H]3CCN(C(=O)N(C)C)C[C@H]3O2)n1  2.8%
38. CC(C)N(C)S(=O)(=O)NCc1cccnc1N(C)C  2.57%
39. CCc1nc(CN2CCCN(C(=O)Cc3cccs3)CC2)cs1  2.55%
40. C=C(C)CN1CCC(NC(=O)NCCc2ccc(N(C)C)cc2)CC1  2.2%
41. COc1ccc(OC2CCN(c3ccncc3)CC2)cc1  2.1%
42. O=C(C[S+]([O-])Cc1cccc(F)c1)NC1CCCC1 (stereo not given)  1.79%
43. Cc1cccc(Cc2cc(C)nc(C3CCCNC3)c2)c1 (stereo not given)  1.58%
44. CC(C)Nc1nc(N2CCOCC2)nc2c1CN(Cc1ccoc1)CC2  1.52%
45. Cc1noc(C)c1CN1CC[C@H]2OCC[C@@H](C(=O)NCC3CC3)[C@H]2C1  1.27%
46. CCCN1CCC(Cc2nc(CN3CCN(C)CC3)no2)CC1  1.25%
47. CC(C)=CCN1C[C@@H]2CC[C@H]1CN(Cc1coc(C)n1)C2  1.25%
48. COc1ccc(CNC(Cc2ccsc2)c2ncccc2C)cc1OC (stereo not given)  0.735%
49. CCc1ccc(CNc2cc(-c3ccoc3C)nn2CCO)o1  0.485%
50. CN(Cc1ccc2c(c1)OCCO2)c1ncc(S(N)(=O)=O)s1  0.482%
51. CCNC(=O)c1ccc(NC(=O)N(C)Cc2cccn2C)c(C)c1  -0.132%
52. CCc1nc2c(NCC3COc4c(cccc4OC)C3)ncnc2o1 (stereo not given)  -0.164%
53. Cc1cnc(N2CCC3(CC(=O)N(Cc4csc(C)n4)C3)C2)nc1 (stereo not given)  -0.211%
54. CCOc1cc(CN(C)CCC(=O)OC)ccc1OC(F)F  -0.769%
55. CN(CCOc1cccc(F)c1)Cc1nc2c(cnn2C)c(=O)[nH]1  -0.966%
56. Cc1c(Cl)c(C(=O)NC(C)CN2CCOCC2)nn1C (stereo not given)  -1.77%
57. COc1cc(S(=O)(=O)N2C[C@@H](C)[C@@](C)(O)C2)c(C)cc1C  -2.06%
58. O=C(c1cc(=O)n(-c2ccccc2)[nH]1)N1CCCC(c2ccn[nH]2)C1 (stereo not given)  -2.21%
59. Cc1cnc(NC(=O)CSC2CCc3ccccc3NC2=O)s1 (stereo not given)  -2.34%
60. Cc1cnn(CCNC(C)c2nnc(-c3ccccc3)o2)c1 (stereo not given)  -2.4%
61. CCCn1ccnc1-c1cccc(NC(=O)C2CCCOC2)c1 (stereo not given)  -2.43%
62. Oc1ccccc1CN1CCC(n2cc(-c3ccc(F)cc3)nn2)CC1  -2.68%
63. Cn1nc(C2CCCN(Cc3ccc(F)c(F)c3)C2)c2nccnc21 (stereo not given)  -2.9%
64. NCc1cnn(-c2ccccc2C(=O)NCCCn2ccnc2)c1  -3.01%
65. CNCC(=O)Nc1ccc(-c2cnc(NCCS(C)(=O)=O)nc2)cc1  -3.08%
66. CC(C)c1nc(C2CCCN2CC(=O)Nc2ccc(Cl)cn2)no1 (stereo not given)  -3.13%
67. CC(=O)Nc1nc(CS(=O)(=O)Cc2ccccc2)cs1  -3.39%
68. Fc1cccc(F)c1Cn1c(C2CCNCC2)cc2cccnc21  -3.4%
69. O=C(CN1C=Nc2ccccc2S1(=O)=O)NCCCc1ccccc1  -3.54%
70. CN(C)C(=O)N1C[C@@H]2COC[C@]2(c2nnc(C3CC3)o2)C1  -4.05%
71. Cc1cc(C)c2cc(CNCC3CCCO3)c3nn(C)c(=O)n3c2c1 (stereo not given)  -4.63%
72. CC(=O)NS(=O)(=O)c1ccc(F)c(C(F)(F)F)c1  -4.73%
73. CCN(CCO)C[C@@H]1CN(c2nc(C)cc(C)n2)C[C@@H]1CO  -5.34%
74. CCOC(=O)C1CCN(C(=O)CN2CCCC2c2ccsc2)CC1 (stereo not given)  -5.42%
75. CCCn1nccc1NC(=O)CN1CCc2cnc(C(C)C)nc2C1  -5.59%
76. NC(=O)CN1CCC(C(=O)NCc2nc(-c3ccc(F)cc3)cs2)CC1  -5.79%
77. OCCNC1CCc2cc3c(cc21)OCCO3 (stereo not given)  -5.82%
78. NC(=O)C1CCN(Cc2csc(-c3ncccn3)n2)CC1  -6.04%
79. O=C(c1cc2c([nH]c1=O)CCC2)N1CCCCC1c1cccc(F)c1 (stereo not given)  -6.22%
80. Cc1cccc(N2CCN(C(=O)c3c(C)nn(C)c3C)CC2)c1C  -7.28%
81. Cc1sc2nc(C(F)(F)F)nc(N3CCN(S(C)(=O)=O)CC3)c2c1C  -8.07%
82. CC(C(=O)Nc1ncccn1)N1CCC(n2ccnc2)CC1 (stereo not given)  -8.15%
83. O=C(NCC1(O)CCOCC1)c1ccc(F)cc1  -9.52%
84. c1cc(CN2CCCN(c3ccc4cc[nH]c4n3)CC2)ccn1  -9.98%
85. c1ccc2oc(CN3CCCCC3Cn3cncn3)nc2c1 (stereo not given)  -13.9%
86. Cc1nccn1-c1ccc(NC(=O)C2CCCN2CC2CC2)cc1 (stereo not given)  -14%
87. Cc1ccc(CN(CCCn2ccnc2)Cc2ccccc2O)s1  -14.6%
88. CNc1cncc(C2CCCN2C(=O)c2ccc3c(c2)CCC3)n1 (stereo not given)  -15.1%
89. CCc1nccn1C1CCCN(C(=O)c2cnn3cccnc23)C1 (stereo not given)  -18.2%
90. O=C(COc1ccc(Cl)cc1)N1CCOCC1c1ncon1 (stereo not given)  -21%
91. COc1ccc(C)cc1C(C)NS(=O)(=O)c1ccc2c(c1)CCC(=O)N2 (stereo not given)  -33%
92. CC(C)Cc1ncc2c(n1)CN(C(=O)Cn1c(=O)oc3ccccc31)C2  -36.2%
93. CCCC(=O)NC1CCCN(c2cncc(Br)c2)C1 (stereo not given)  -38.5%
94. Cn1c(N)nnc1SCc1c(F)cccc1Br  -43.2%
95. Cc1cnc(N2CCC(OCCN3CCCCC3)C2)nc1C (stereo not given)  -43.9%
96. CC(C)(O)CCc1cccc(C(=O)NCc2cnn3cccnc23)c1  -44.8%
97. Cc1nc(-c2cccs2)ccc1C(=O)N1CCN(CC(C)O)CC1 (stereo not given)  -45.1%
98. Cc1cc(C(F)(F)F)nc(CNC(=O)C2CCCCCN2C)n1 (stereo not given)  -46%
99. CC(C)[C@@H]1CN(CCCOc2ccc(F)cc2)C[C@H]1NS(C)(=O)=O  -46.4%
100. COc1ccc2c(c1)C(C(=O)N(C)CCCc1cnn(C)c1)CC(=O)N2 (stereo not given)  -46.9%
101. Cc1cc(C(=O)N[C@H]2COC[C@@H]2N2CCOCC2)c2ccc(F)cc2n1  -48.2%
102. COc1nc2c(cc1C(=O)N1CCCOC(CN3CCCC3)C1)CCC2 (stereo not given)  -48.8%
103. CNC(=O)C1=NOC2(CCN(Cc3nccs3)C2)C1 (stereo not given)  -73.4%
104. CNC(=O)[C@@]12CCO[C@@H]1CCN(S(=O)(=O)c1cc(C)cc(C)c1)C2  -73.5%
105. CCS(=O)(=O)N1CCC2(CC1)CN(c1ccsc1)C(=O)CO2  -73.7%
106. Cn1cc(CN2CC[C@@H](NS(C)(=O)=O)[C@@H]2Cc2cccnc2)cn1  -74.4%
107. Cc1nc(COC[C@H]2CCC[C@]23CN(CC2CC2)CCO3)cs1  -76.9%
108. Cn1cc(N2CC3(CCN(Cc4ccsc4)CC3)OCC2=O)cn1  -82.8%
109. CC1c2ncc(COc3cccnc3)n2CCN1Cc1ccco1 (stereo not given)  -105%
110. Cc1ccoc1C(=O)N1CC[C@H]2C[C@H](c3nnc(C4CC4)o3)O[C@@H]2C1  -105%
